Assay results from ChEMBL document CHEMBL4261600 (Eur J Med Chem, 2018).

Assays:
[1] = biological target: Serine/threonine-protein kinase 26 (Homo sapiens) (UniProt Q9P289); experiment: Binding affinity to wild-type human full length MST4 (M1 to P416 residues) expressed in mammalian expression system assessed as remaining unbound target protein level at 1000 nM by Kinomescan method relative to control
How it was run: (§1)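 Single-point competition binding screen across a panel of 468 kinases and mutants, with the inhibitor at 1 μM. Binding is read out as percent of a DMSO control, and targets below 1 percent control were classed as strong binders.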

[2] = Apparent volume of distribution in mouse at 3 mg/kg, iv by LC-MS/MS analysis; type: ADME, organism-based; conditions: in vivo, read-out: Vz
How it was run: (§2)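 Non-compartmental PK. Male SD rats 190-210 g, mice and beagle dogs acclimatized one week, fasted 12 h with water, split into iv and po groups (mice 48, rats 6, dogs 6). iv 3/3/2 mg/kg (mice/rats/dogs); po 10/20/10 mg/kg; vehicle DMSO in 5% glucose water. Blood at 2 or 5 to 720 min; plasma protein-precipitated with methanol, caffeine internal standard, LC-MS/MS.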

Ramos = experiment: Antiproliferative activity against human Ramos cells after 72 hrs by Celltiter-Glo assay; type: functional
How it was run: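 Cells seeded at 3000/well in 96-well plates, exposed to serially diluted compound for 72 h at 37 °C, 5% CO2. Viability read by CellTiter-Glo luminescence and normalized to DMSO control. GI50 derived from curve fit, mean of three independent measurements. Culture media: DMEM/10% FBS for adherent lines; IMDM for MV4-11 and MEC-1/2; RPMI 1640 for suspension lines and CHL.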

[3] = system: Mast/stem cell growth factor receptor Kit (Homo sapiens), P10721 [D816V]; experiment: Binding affinity to human partial length KIT D816V mutant (I571 to D952 residues) expressed in bacterial expression system assessed as remaining unbound target protein level at 1000 nM by Kinomescan method relative to control
Sequence of Mast/stem cell growth factor receptor Kit (Homo sapiens), P10721 [D816V] (P10721 whole entry D816V, the tested form may be a part): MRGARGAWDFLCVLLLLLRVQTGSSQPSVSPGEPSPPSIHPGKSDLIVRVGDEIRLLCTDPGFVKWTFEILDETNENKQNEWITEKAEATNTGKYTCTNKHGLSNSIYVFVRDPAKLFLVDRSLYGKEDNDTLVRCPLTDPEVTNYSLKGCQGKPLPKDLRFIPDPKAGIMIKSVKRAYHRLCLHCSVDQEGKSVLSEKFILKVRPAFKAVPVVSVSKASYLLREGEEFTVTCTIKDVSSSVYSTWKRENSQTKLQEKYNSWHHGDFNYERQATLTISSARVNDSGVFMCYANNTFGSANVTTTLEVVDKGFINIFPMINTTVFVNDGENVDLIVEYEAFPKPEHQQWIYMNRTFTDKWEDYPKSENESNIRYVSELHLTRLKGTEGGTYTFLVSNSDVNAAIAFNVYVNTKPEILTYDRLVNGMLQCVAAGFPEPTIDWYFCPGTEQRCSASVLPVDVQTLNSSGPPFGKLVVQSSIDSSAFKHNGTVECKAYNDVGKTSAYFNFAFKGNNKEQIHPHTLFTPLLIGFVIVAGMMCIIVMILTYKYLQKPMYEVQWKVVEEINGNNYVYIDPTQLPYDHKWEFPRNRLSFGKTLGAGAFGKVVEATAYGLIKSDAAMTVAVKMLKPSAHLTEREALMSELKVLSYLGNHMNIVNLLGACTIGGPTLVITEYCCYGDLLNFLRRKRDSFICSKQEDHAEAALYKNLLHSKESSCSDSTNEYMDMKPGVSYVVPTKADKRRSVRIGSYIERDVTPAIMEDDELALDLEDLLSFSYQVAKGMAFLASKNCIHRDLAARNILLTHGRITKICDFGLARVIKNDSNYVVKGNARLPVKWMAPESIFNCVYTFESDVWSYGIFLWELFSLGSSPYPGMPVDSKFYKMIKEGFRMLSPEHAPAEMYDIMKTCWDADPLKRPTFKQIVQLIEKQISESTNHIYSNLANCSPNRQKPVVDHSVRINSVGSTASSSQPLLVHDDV
How it was run: (§3)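 KINOMEscan competition-binding profiling across the panel of 468 kinases and mutants, with inhibitor tested at 1 μM. Binding is expressed as percent of control, with DMSO as the reference control.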

[4] = biological target: Dual specificity mitogen-activated protein kinase kinase 2 (Homo sapiens) (UniProt P36507); experiment: Binding affinity to wild-type human full length MEK2 (M1 to V400 residues) expressed in mammalian expression system assessed as remaining unbound target protein level at 1000 nM by Kinomescan method relative to control
How it was run: (§4)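 KINOMEscan competition binding profile across a panel of 468 kinases and mutants, with the inhibitor tested at a single concentration of 1 μM. Binding is reported as percent of control, meaning signal relative to a DMSO control.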

[5] = Tmax in mouse at 3 mg/kg, iv by LC-MS/MS analysis; type: ADME, organism-based; conditions: in vivo
[6] = biological target: Serine/threonine-protein kinase PAK 3 (Homo sapiens) (UniProt O75914); experiment: Binding affinity to wild-type human full length PAK3 (M1 to R544 residues) expressed in bacterial expression system assessed as remaining unbound target protein level at 1000 nM by Kinomescan method relative to control
Sequence of Serine/threonine-protein kinase PAK 3 (Homo sapiens) (O75914 whole entry, looked up, the tested form may be a part): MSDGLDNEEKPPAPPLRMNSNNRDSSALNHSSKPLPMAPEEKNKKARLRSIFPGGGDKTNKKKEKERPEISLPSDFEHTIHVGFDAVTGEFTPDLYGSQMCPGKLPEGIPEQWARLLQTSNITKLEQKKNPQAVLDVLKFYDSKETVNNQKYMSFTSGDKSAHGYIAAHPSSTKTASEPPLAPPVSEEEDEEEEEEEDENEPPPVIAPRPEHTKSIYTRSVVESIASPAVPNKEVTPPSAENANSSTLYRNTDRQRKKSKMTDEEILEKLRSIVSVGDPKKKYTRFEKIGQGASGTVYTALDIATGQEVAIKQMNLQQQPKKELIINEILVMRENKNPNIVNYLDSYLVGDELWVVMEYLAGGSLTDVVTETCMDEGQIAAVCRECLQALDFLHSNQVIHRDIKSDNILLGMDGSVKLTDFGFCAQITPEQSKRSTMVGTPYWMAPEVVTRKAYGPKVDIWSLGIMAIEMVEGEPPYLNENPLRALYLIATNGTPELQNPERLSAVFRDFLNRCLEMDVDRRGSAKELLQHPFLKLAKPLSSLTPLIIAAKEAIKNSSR
How it was run: (§5)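 Profiled in a KINOMEscan binding panel with the inhibitor at a single concentration of 1 μM. Binding to each kinase was read out as percent of control, relative to a DMSO control. Strong binders were defined as those with a percent control value below 1.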

[7] = biological target: Calcium/calmodulin-dependent protein kinase type II subunit alpha (Homo sapiens) (UniProt Q9UQM7); experiment: Binding affinity to wild-type human partial length CAMK2A (M1 to K328 residues) expressed in bacterial expression system assessed as remaining unbound target protein level at 1000 nM by Kinomescan method relative to control; how it was run: as §5
Sequence of Calcium/calmodulin-dependent protein kinase type II subunit alpha (Homo sapiens) (Q9UQM7 whole entry, the tested form may be a part): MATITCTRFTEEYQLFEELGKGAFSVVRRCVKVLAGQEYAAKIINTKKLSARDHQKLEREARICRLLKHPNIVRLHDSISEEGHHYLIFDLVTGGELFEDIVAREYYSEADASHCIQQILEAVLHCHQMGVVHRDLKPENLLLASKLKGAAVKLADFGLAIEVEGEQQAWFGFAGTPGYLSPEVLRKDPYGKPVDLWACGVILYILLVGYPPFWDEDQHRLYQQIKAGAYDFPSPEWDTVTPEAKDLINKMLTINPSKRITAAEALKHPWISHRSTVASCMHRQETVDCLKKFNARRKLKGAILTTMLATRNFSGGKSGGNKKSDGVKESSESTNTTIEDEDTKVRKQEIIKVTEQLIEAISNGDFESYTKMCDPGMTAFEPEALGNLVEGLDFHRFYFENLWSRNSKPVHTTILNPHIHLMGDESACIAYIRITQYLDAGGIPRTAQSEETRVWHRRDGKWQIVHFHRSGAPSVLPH

[8] = AUC (0 to t) in beagle dog at 10 mg/kg, po by LC-MS/MS analysis; type: ADME, organism-based, Canis lupus familiaris; conditions: in vivo; how it was run: as §2
[9] = biological target: Rho-associated protein kinase 2 (Homo sapiens) (UniProt O75116); experiment: Binding affinity to wild-type human partial length ROCK2 (M1 to T431 residues) expressed in mammalian expression system assessed as remaining unbound target protein level at 1000 nM by Kinomescan method relative to control
[10] = system: Hepatocyte growth factor receptor (Homo sapiens), P08581 [M1250T]; experiment: Binding affinity to human partial length MET M1250T mutant (D1010 to S1367 residues) expressed in bacterial expression system assessed as remaining unbound target protein level at 1000 nM by Kinomescan method relative to control; how it was run: as §3
[11] = biological target: Cyclin-G-associated kinase (Homo sapiens) (UniProt O14976); experiment: Binding affinity to wild-type human partial length GAK (G13 to Y338 residues) expressed in bacterial expression system assessed as remaining unbound target protein level at 1000 nM by Kinomescan method relative to control
[12] = biological target: Interleukin-1 receptor-associated kinase 4 (Homo sapiens) (UniProt Q9NWZ3); experiment: Binding affinity to wild-type human partial length IRAK4 (M1 to S460 residues) expressed in mammalian expression system assessed as remaining unbound target protein level at 1000 nM by Kinomescan method relative to control
Sequence of Interleukin-1 receptor-associated kinase 4 (Homo sapiens) (Q9NWZ3 whole entry, the tested form may be a part): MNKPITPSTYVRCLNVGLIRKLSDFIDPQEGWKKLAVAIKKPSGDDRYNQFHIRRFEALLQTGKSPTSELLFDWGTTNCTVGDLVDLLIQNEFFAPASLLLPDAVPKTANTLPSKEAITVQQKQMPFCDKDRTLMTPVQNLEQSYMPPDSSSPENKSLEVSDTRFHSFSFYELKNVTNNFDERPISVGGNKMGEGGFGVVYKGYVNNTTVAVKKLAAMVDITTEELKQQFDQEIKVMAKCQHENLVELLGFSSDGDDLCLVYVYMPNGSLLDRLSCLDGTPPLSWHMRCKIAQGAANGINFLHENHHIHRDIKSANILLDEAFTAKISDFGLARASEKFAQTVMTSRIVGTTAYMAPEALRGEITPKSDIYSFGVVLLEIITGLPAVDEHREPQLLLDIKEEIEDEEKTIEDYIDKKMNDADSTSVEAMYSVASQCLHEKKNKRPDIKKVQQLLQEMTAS
How it was run: (§6)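 KINOMEscan binding panel of 468 kinases/mutants. Inhibitor was tested at a single concentration of 1 μM. Binding is reported as percent of control, defined relative to a DMSO control.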

[13] = biological target: Serine/threonine-protein kinase haspin (Homo sapiens) (UniProt Q8TF76); experiment: Binding affinity to wild-type human partial length HASPIN (I452 to K798 residues) expressed in mammalian expression system assessed as remaining unbound target protein level at 1000 nM by Kinomescan method relative to control; how it was run: as §6
Sequence of Serine/threonine-protein kinase haspin (Homo sapiens) (Q8TF76 whole entry, the tested form may be a part): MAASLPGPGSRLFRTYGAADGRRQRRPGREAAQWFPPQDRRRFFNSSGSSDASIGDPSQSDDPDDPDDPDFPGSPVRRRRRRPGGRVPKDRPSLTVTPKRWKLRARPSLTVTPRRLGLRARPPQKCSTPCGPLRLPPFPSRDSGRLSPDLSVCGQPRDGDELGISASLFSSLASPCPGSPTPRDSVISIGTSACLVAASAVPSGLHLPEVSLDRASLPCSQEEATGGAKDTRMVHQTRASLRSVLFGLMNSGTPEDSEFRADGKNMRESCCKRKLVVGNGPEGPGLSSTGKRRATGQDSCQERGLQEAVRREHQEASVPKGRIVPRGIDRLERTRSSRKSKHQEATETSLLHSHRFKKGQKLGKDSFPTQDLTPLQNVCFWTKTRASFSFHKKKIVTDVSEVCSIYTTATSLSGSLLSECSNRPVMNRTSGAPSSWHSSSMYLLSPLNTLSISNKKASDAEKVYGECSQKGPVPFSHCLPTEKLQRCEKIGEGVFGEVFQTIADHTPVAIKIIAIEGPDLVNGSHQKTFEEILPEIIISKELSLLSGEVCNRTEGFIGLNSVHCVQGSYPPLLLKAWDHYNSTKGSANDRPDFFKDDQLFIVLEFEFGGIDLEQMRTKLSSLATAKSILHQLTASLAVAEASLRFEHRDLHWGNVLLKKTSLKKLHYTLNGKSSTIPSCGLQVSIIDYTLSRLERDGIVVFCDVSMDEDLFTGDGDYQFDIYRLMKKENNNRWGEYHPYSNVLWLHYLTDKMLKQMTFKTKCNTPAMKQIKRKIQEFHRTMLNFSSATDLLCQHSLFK

[14] = biological target: Activin receptor type-2A (Homo sapiens) (UniProt P27037); experiment: Binding affinity to wild-type human ACVR2A (V171 to T499 residues) expressed in bacterial expression system assessed as remaining unbound target protein level at 1000 nM by Kinomescan method relative to control; how it was run: as §1
Sequence of Activin receptor type-2A (Homo sapiens) (P27037 whole entry, the tested form may be a part): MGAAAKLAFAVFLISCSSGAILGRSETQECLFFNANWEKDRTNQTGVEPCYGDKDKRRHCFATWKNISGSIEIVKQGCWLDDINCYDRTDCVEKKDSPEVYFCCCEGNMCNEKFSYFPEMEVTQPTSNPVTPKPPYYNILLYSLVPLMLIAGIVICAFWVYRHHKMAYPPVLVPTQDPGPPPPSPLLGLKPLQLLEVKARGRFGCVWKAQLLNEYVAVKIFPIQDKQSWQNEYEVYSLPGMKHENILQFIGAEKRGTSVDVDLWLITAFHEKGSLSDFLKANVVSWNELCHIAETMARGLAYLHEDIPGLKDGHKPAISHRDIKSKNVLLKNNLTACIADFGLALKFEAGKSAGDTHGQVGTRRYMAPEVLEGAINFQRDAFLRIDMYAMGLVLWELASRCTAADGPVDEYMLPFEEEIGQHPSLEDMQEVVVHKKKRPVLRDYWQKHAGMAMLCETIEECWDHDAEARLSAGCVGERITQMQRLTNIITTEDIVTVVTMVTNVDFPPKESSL

[15] = biological target: Serine/threonine-protein kinase 32A (Homo sapiens) (UniProt Q8WU08); experiment: Binding affinity to wild-type human full length YANK1 (M1 to L396 residues) expressed in mammalian expression system assessed as remaining unbound target protein level at 1000 nM by Kinomescan method relative to control; how it was run: as §5
Sequence of Serine/threonine-protein kinase 32A (Homo sapiens) (Q8WU08 whole entry, the tested form may be a part): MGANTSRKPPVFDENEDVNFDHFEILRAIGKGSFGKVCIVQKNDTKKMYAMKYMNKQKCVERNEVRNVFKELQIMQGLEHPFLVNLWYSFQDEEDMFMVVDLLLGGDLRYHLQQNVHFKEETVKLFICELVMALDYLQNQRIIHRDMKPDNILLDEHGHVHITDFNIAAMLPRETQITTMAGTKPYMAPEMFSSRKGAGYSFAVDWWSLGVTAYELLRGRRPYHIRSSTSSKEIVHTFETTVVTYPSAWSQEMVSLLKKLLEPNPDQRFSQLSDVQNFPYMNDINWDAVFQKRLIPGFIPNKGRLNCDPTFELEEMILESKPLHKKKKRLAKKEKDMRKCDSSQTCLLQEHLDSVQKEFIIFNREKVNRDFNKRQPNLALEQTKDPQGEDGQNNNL

[16] = biological target: Dual specificity tyrosine-phosphorylation-regulated kinase 1B (Homo sapiens) (UniProt Q9Y463); experiment: Binding affinity to wild-type human full length DYRK1B (M1 to S629 residues) expressed in bacterial expression system assessed as remaining unbound target protein level at 1000 nM by Kinomescan method relative to control; how it was run: as §4
Sequence of Dual specificity tyrosine-phosphorylation-regulated kinase 1B (Homo sapiens) (Q9Y463 whole entry, looked up, the tested form may be a part): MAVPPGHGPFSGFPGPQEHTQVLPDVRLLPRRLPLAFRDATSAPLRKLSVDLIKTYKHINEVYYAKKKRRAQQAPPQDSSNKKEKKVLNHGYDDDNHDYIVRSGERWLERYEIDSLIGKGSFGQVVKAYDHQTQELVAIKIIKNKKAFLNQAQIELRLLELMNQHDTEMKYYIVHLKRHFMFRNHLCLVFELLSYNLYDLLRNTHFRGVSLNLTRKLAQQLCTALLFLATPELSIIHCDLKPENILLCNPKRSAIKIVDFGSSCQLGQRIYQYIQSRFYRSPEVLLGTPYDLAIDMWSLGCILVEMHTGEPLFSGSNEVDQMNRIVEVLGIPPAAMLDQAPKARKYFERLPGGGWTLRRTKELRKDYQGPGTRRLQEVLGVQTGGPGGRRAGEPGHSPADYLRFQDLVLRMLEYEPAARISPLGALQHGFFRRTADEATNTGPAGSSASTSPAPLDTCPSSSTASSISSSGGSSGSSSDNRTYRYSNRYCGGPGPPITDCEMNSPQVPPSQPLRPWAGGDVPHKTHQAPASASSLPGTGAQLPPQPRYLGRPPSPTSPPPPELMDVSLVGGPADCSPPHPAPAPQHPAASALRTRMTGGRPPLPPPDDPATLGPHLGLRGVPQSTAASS

[17] = biological target: MAP/microtubule affinity-regulating kinase 4 (Homo sapiens) (UniProt Q96L34); experiment: Binding affinity to wild-type human partial length MARK4 (K29 to G340 residues) expressed in bacterial expression system assessed as remaining unbound target protein level at 1000 nM by Kinomescan method relative to control
[18] = system: Mast/stem cell growth factor receptor Kit (Homo sapiens), P10721 [V559D,V654A]; experiment: Binding affinity to human partial length KIT V559D/V654A double mutant (Y545 to D952 residues) expressed in bacterial expression system assessed as remaining unbound target protein level at 1000 nM by Kinomescan method relative to control; how it was run: as §3

COCCN[C@H]1CC[C@H](Nc2cc(-c3csc(NCC4(C#N)CCOCC4)n3)c(Cl)cn2)CC1
Activity [1]: 96% | Vd [2]: 18.2 L/kg | GI50 (Ramos): 13 nM | Activity [3]: 87% | Activity [4]: 95% | Tmax [5]: 4.98 min | Activity [6]: 97% | Activity [7]: 100% | AUC(0-t) [8]: 3940 ng·h/mL | Activity [9]: 98% | Activity [10]: 100% | Activity [11]: 100% | Activity [12]: 81% | Activity [13]: 94% | Activity [14]: 100% | Activity [15]: 100% | Activity [16]: 0.35% | Activity [17]: 87% | Activity [18]: 100%
